Assay outcomes as filed in PubChem.
SIAE primary – human SIAE inhibitors, primary screen, biochemical, fluorescence polarization, FP-Rh probe, 1536-well HTS | AID 1053197, 2014 | hit rate 0.69% among 370,000 | SIAE FP-Rh probe binding | inhibition, % at 9.66 µM;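 active = inhibition above a cutoff: mean of compounds within the control limits plus 3 SD of those, cut at about 17% in these data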;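 also: 0% = plate median of compound wells and 100% = probe without SIAE protein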
Target sequence (Q9HAT2 whole entry, looked up): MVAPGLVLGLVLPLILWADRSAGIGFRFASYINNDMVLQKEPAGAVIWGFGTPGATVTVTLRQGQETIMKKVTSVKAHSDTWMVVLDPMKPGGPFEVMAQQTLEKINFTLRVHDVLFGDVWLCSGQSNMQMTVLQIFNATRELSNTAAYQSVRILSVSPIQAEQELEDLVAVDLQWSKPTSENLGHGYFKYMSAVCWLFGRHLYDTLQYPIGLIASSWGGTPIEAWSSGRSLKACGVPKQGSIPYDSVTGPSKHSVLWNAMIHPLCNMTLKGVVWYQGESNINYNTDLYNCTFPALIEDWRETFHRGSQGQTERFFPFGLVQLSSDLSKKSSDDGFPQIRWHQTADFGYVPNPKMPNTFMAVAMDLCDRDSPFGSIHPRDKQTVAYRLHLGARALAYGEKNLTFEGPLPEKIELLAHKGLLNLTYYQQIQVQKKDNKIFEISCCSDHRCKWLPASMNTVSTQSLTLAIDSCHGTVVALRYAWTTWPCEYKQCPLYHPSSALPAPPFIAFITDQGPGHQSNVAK
TDP2 inh – human TDP2 enzyme inhibitors, primary screen, biochemical, epi absorbance, recombinant enzyme | hit rate 0.34% among 370,000 | Tyrosyl-DNA phosphodiesterase 2 (Homo sapiens), O95551 | inhibition, % at 12.8 µM | T5PNP hydrolysis, p-nitrophenol absorbance 415 nm;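 active = inhibition above the mean of all tested compounds plus 3 SD, set per campaign, cut at about 25% in these data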;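 also: 0% = DMSO with enzyme and 100% = buffer with substrate but no TDP2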
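Assay system: recombinant human TDP2 / Reagent: T5PNP substrate at 5 mM, a TopII-DNA adduct mimic / Measured by: epi absorbance from released p-nitrophenol / Evaluation: % inhibition relative to enzyme-containing and enzyme-free wells / Control set: enzyme-free and DMSO wells / Replicates: each compound tested once, singlicate / Schedule: enzyme reaction with compound for 2 h at 37 °C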
Apaf-1 inh – inhibitors of human Apaf-1 apoptosome, primary screen, biochemical, DEVD-Rh110 fluorescence, uHTS; reconstituted apoptosome caspase-3 activity; inhibition, % at 20 µM; Apoptotic protease-activating factor 1 (Homo sapiens), O14727; AID 489030, 2010; hit rate 0.71% among 330,000; active = inhibition of at least 40% at 20 µM;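 also: plate controls were DMSO wells for no effect and DEVD-CHO caspase inhibitor wells for full effect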
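Material: reconstituted apoptosome with Apaf-1, cytochrome c, caspase-9, procaspase-3, dATP / Buffer or medium: pH 7.5 Hepes buffer with CHAPS, BSA, DTT / Also added: cytochrome c with DEVD-Rh110 / Schedule: compound with Apaf-1, dATP, procaspase-3 30 min, then 50 min reaction, room temperature / Technique: rhodamine 110 fluorescence at Ex 480/Em 540 nm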
PAD4 FP inh – human PAD4 inhibitors, primary screen, biochemical, fluorescence polarization, 1536-well format; Protein-arginine deiminase type-4 (Homo sapiens), Q9UM07; AID 485272, 2010; hit rate 0.41% among 330,000; inhibition, % at 6.36 µM; recombinant PAD4, RCA probe fluorescence polarization;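 active = percent inhibition above a cutoff equal to the mean of all tested compounds plus 3 SD, cut at about 15% in these data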;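 also: 0% = PAD4 with RCA probe and DMSO and 100% = probe without PAD4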
GSTO1 counter – inhibitors of recombinant GSTO1, primary screen, counter-screen for RBBP9 inhibitor project, biochemical, fluorescence polarization; AID 1974, 2009; inhibition, % at 5.96 µM; hit rate 1.1% among 300,000; activity-based probe fluorescence polarization;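 active = inhibition above the campaign mean inhibition plus 3 SD, cut at about 35% in these data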;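 also: 0% = GSTO1-1 with DMSO and 100% = wells lacking GSTO1-1 enzyme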
Target sequence (P78417 whole entry, looked up): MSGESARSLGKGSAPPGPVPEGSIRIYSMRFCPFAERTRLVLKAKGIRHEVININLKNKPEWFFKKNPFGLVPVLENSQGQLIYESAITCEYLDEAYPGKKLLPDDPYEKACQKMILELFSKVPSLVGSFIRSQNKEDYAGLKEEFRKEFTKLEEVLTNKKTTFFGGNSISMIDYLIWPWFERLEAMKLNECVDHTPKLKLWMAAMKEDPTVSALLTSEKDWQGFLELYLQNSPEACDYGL
TCR-CD3 inh – inhibitors of human TCR-CD3 interaction, primary screen, biochemical, fluorescence, TAMRA-labeled TCR probe; T-cell receptor (TCR); inhibition, % at 9.4 µM; hit rate 0.37% among 360,000; AID 651800, 2012;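 also: recombinant mutant TCR 2C K166C tagged with TAMRA read by polarization; 0% = receptor in buffer alone and 100% = receptor with positive control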
BSA TAMRA ctr – compounds interfering with TAMRA-BSA probe, counter-screen for TCR-CD3 interaction inhibitor project, biochemical, fluorescence, TAMRA-labeled BSA | AID 652035, 2013 | TAMRA-labeled BSA probe fluorescence counterscreen | hit rate 10% among 1,200 | shares compounds with TCR-CD3 inh | inhibition, % at 9.4 µM; in the data active = inhibition above about 23%;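 also: 0% = buffer low control and 100% = reference high control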
TCR-CD3 conf – TCR-CD3 interaction inhibitors, retest, confirmation, biochemical, fluorescence, TAMRA-labeled TCR probe | shares compounds with TCR-CD3 inh | TAMRA-labeled TCR probe fluorescence binding assay | inhibition, % at 9.4 µM | hit rate 48% among 1,200
TDP2 inh conf – human TDP2 enzyme inhibitors, retest, confirmation, biochemical, epi absorbance, recombinant enzyme. absorbance read-out. shares compounds with TDP2 inh. AID 743263, 2014. inhibition, % at 12.8 µM. hit rate 22% among 1,100; in the data active = inhibition above about 25%;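 also: 0% = vehicle with enzyme and 100% = no enzyme buffer only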
SIAE inh conf – human SIAE inhibitors, retest, confirmation, biochemical, fluorescence polarization, FP-Rh probe, triplicate; shares compounds with SIAE primary; SIAE FP-Rh activity-based probe; inhibition, % at 9.66 µM; hit rate 13% among 2,300;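 active = mean inhibition of the replicates above the hit cutoff set in the primary screen, cut at about 17% in these data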;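 also: 0% = SIAE with DMSO and probe and 100% = probe without SIAE; inhibitors lower polarization as more probe stays unbound to SIAE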
Numbers without * were called inactive; x = no result given; + = active, no number. Rows were chosen to be rich in hits. Some 2.4% of all compounds tested hit in one or more screens of this group. Rule as the data show it, unless noted: active = inhibition above about 19%; inactive = the rest.

SMILES | SIAE primary | TDP2 inh | Apaf-1 inh | PAD4 FP inh | GSTO1 counter | TCR-CD3 inh | BSA TAMRA ctr | TCR-CD3 conf | others
CC12CNCC(C)(CNC1)C2O (stereo unspecified) | -7 | 8 | 28 | 0 | 7 | 11 | x | x
COc1ccc(CCN)cc1O | 6 | 5 | -1 | -1 | -1 | 10 | x | x
Cc1ccc(N)c(C(=O)c2ccccc2)c1 | 0 | -4 | -18 | -8 | -3 | -4 | x | x
O=C(N/N=C/c1c(O)n(CCc2ccccc2)c(=O)[nH]c1=O)c1ccccc1O | 7 | -7 | -10 | -2 | 3 | 23* | -4 | 28*
O=[As](O)(O)c1ccc(N=Nc2ccc(O)cc2)cc1 | -1 | 5 | x | x | x | -4 | x | x
COc1ccc(S(=O)(=O)N2Cc3cnnn3-c3ccccc3C2C#N)cc1 (stereo unspecified) | 3 | 5 | x | x | x | 4 | x | x
Cc1ccccc1N1C(=O)NC(=O)/C(=C\c2ccc3c(c2)CCCN3Cc2ccccc2)C1=O | -28 | -1 | 14 | -1 | 14 | -13 | x | x
CCCCn1c(O)c(C=NCc2ccc3c(c2)OCO3)c(=O)[nH]c1=O | -5 | -11 | 3 | -4 | 2 | 0 | x | x
CCOC(=O)C1CCCN(c2ccc([N+](=O)[O-])c3nonc23)C1 (stereo unspecified) | 21* | 8 | x | x | x | 140* | 168* | 134* | SIAE inh conf=47*
Cc1cccc2c1=NC(=O)/C(=C/c1c(O)[nH]c(=O)[nH]c1=O)C=2 | 7 | 32* | 2 | -12 | 26 | -1 | x | x | TDP2 inh conf=38*
CCC(=O)N1c2ccc(S(=O)(=O)CCC(=O)N3CCC4(CC3)OCCO4)cc2CC1C (stereo unspecified) | -2 | 6 | 9 | 2 | 7 | 3 | x | x
CC[n+]1c(-c2ccccc2)c2cc(N)ccc2c2ccc(N)cc21 | 54* | 34* | x | x | x | 90* | 103* | 93* | TDP2 inh conf=22;SIAE inh conf=67*
CN(C)c1ccc(/C=C/C=C/c2sc3ccccc3[n+]2C)cc1 | -36 | -4 | 0 | -7 | -8 | -20 | x | x
O=c1[nH]c(=O)n(-c2cccc(F)c2)c(O)c1/C=C1\C=Nc2ccccc21 | -93 | 32* | 5 | 0 | 6 | -1 | x | x | TDP2 inh conf=14
COc1ccc(-n2c(/C=C/c3ccc(O)cc3)nc3ccccc3c2=O)cc1 | -4 | 4 | 0 | 2 | -14 | 3 | x | x
Nc1c(Br)cc2c3c(cccc13)-c1ccccc1-2 | 4 | 64* | x | x | x | 1 | x | x | TDP2 inh conf=17
CN(C)[C@@H]1C(=O)C(C(N)=O)=C(O)[C@@]2(O)C(=O)C3=C(O)c4c(O)cccc4[C@@](C)(O)C3C[C@@H]12 (stereo partly specified) | 14 | 6 | -12 | -2 | 72* | 23* | -5 | -2
COC1C(C)OC(OC2CC(C)(O)Cc3cc4c(c(O)c32)C(=O)c2c(O)cc3c(c2C4=O)OC2OC3(C)C(O)C(N(C)C)C2O)C(OC)C1(C)OC (stereo unspecified) | -9 | -3 | x | x | x | 80* | 51* | 40*
O=c1nc(/C=C/c2ccc(Cl)cc2Cl)cc(C(F)(F)F)[nH]1 | -9 | 29* | 10 | x | x | 6 | x | x | TDP2 inh conf=18
CCn1cc(C=C2C(=O)NC(=O)NC2=O)c2ccccc21 | -44 | 28* | -14 | 0 | 1 | -5 | x | x | TDP2 inh conf=7
Cc1ccc(/C=C2\C(=O)NC(=S)N(c3ccccc3F)C2=O)s1 | -97 | -3 | x | -11 | -109 | 45* | -31 | -16
CCOC(=O)CNC(=O)N1Cc2cc(-c3ccc(OC)cc3)ccc2-n2nncc2C1 | -3 | -14 | x | x | x | -1 | x | x
O=C(NCCCN1CCOCC1)C(Cl)(Cl)Cl | 2 | 6 | -2 | 1 | 4 | 2 | x | x
CC/C(=N\NC(=O)c1ccccc1Cl)c1c(O)n(C2CCCCC2)c(=O)[nH]c1=O | 0 | -7 | 5 | -3 | 4 | 21* | -5 | 18
C[C@@H]1CN([C@H](C)CO)C(=O)CCCn2nncc2CO[C@H]1CN(C)C(=O)Oc1cccc2ccccc12 | -5 | -9 | x | x | x | -1 | x | x
SMILES | SIAE primary | TDP2 inh | Apaf-1 inh | PAD4 FP inh | GSTO1 counter | TCR-CD3 inh | BSA TAMRA ctr | TCR-CD3 conf | others
CN(C)P(=O)(C(Cl)=C(N1CCCCC1)N1CCCCC1)N(C)C | -6 | -1 | -24 | -5 | -4 | 3 | x | x
COc1ccc(-c2ccc3c(c2)CN(C(=S)NCCc2ccccc2)Cc2cnnn2-3)cc1 | -43 | 4 | x | x | x | 26* | 8 | 17
CC(=O)c1ccc2c(c1)C1C(Cl)C(Sc3ccccc3[N+](=O)[O-])CC1C(C(=O)O)N2 (stereo unspecified) | 21* | 6 | x | -3 | 5 | 28* | -2 | 17 | SIAE inh conf=8
CC(=O)Nc1ccccc1C(=O)OCc1ccccc1F | -2 | 9 | 9 | 2 | 2 | 3 | x | x
CN1OC[C@@H]2CN[C@H](c3ccccc3Br)C[C@@H]21 | 11 | 3 | x | x | x | -5 | x | x
C=C(C=O)CC1CC(O)[C@]2(C)OC3CC4OC5C[C@]6(C)O[C@]7(C)CCC8OC9C[C@]%10(C)OC%11C(C)=CC(=O)OC%11CC%10OC9C[C@@H](C)C8OC7CC6O[C@]5(C)CC5OC5C4OC3CC2O1 (stereo partly specified) | x | x | 23 | -14 | -1 | x | x | x
CN1CCC(O)(c2ccccc2)C2CCCC21 (stereo unspecified) | 5 | 9 | -2 | -7 | 2 | 0 | x | x
CC/C(=N\NC(=O)c1ccccc1)c1c(O)n(C2CCCCC2)c(=O)[nH]c1=O | 18* | 16 | -2 | -7 | -3 | 20* | -4 | 14 | SIAE inh conf=4
CCC(=NC1CC1)c1c(O)n(C2CCCCC2)c(=O)[nH]c1=O | 0 | 12 | 11 | -2 | -10 | 5 | x | x
NCCc1cc(O)c(O)cc1O | 91* | 8 | x | x | x | 170* | + | +
O=C1NC(=O)N(c2ccccc2)C(=O)/C1=C/c1ccoc1 | -7 | 8 | 4 | 4 | 1 | 24* | -1 | 4
O=C(N/N=C/c1c(O)n(-c2cccc3ccccc23)c(=O)[nH]c1=O)c1ccncc1 | -1 | -5 | 4 | -5 | 6 | 22* | -6 | 10
